How the values were obtained:
Bacillus cereus = test: Antibacterial activity against Bacillus cereus ATTC 10702 at 1 mg/ml after 24 hrs by well-diffusion method; type: functional; details: ATTC 10702, 24 h, read-out: DIZ
Method in brief: (§1)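 Agar well diffusion. About 1 cm3 of a 24 h infusion-broth culture (10^6 cfu cm-3) was mixed in plates with 15 cm3 molten nutrient agar held at 45°C. Once the agar set, 6 mm wells were punched and filled with compound solution (1 mg ml-1 in DMSO). Plates were incubated 24 h at 37°C, and the inhibition-zone diameter was measured. Ciprofloxacin and sulphamethoxazole were the standards.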

Salmonella typhimurium = test: Antibacterial activity against Salmonella Typhimurium ATTC 23564 at 1 mg/ml after 24 hrs by well-diffusion method; type: functional, Salmonella enterica subsp. enterica serovar Typhimurium; details: Salmonella enterica, ATTC 23564, 24 h; read-out: DIZ
Escherichia coli = test: Antibacterial activity against Escherichia coli ATTC 25922 at 1 mg/ml after 24 hrs by well-diffusion method; type: functional; details: ATTC 25922, 24 h, read-out: DIZ; method in brief: as §1
Klebsiella pneumoniae = test: Antibacterial activity against Klebsiella pneumoniae ATCC 10031 at 1 mg/ml after 24 hrs by well-diffusion method; type: functional; details: ATCC 10031, 24 h, read-out: DIZ

With O=[N+]([O-])c1ccc(-c2nnc(-c3ccc(-c4nnc(-c5ccc([N+](=O)[O-])cc5)o4)cc3)o2)cc1 the zone of inhibition at 1000 µg/mL (Bacillus cereus) was 9 mm, the zone of inhibition at 1000 µg/mL (Salmonella typhimurium) was 8 mm and the zone of inhibition at 1000 µg/mL (Escherichia coli) was 9 mm. The zone of inhibition at 1000 µg/mL (Klebsiella pneumoniae) was 8 mm.
COc1ccc(/C=N/NC(=O)c2ccc(C(=O)N/N=C/c3ccc(OC)cc3)cc2)cc1 showed a zone of inhibition at 1000 µg/mL (Bacillus cereus) of 6 mm, a zone of inhibition at 1000 µg/mL (Salmonella typhimurium) of 4 mm and a zone of inhibition at 1000 µg/mL (Escherichia coli) of 6 mm. It also gave a zone of inhibition at 1000 µg/mL (Klebsiella pneumoniae) of 6 mm.
With O=[N+]([O-])c1ccc(-c2nn3c(-c4ccc(-c5nnc6sc(-c7ccc([N+](=O)[O-])cc7)nn56)cc4)nnc3s2)cc1 the zone of inhibition at 1000 µg/mL (Bacillus cereus) was 5 mm, the zone of inhibition at 1000 µg/mL (Salmonella typhimurium) was 5 mm and the zone of inhibition at 1000 µg/mL (Escherichia coli) was 5 mm. It also gave a zone of inhibition at 1000 µg/mL (Klebsiella pneumoniae) of 5 mm.
Work on Oc1ccc(-c2nnc(-c3ccc(-c4nnc(-c5ccc(O)cc5)o4)cc3)o2)cc1 yielded a zone of inhibition at 1000 µg/mL (Bacillus cereus) of 5 mm, a zone of inhibition at 1000 µg/mL (Salmonella typhimurium) of 4 mm and a zone of inhibition at 1000 µg/mL (Escherichia coli) of 6 mm. For the same compound, the zone of inhibition at 1000 µg/mL (Klebsiella pneumoniae) was 6 mm.
O=C(N/N=C/c1ccccc1Br)c1ccc(C(=O)N/N=C/c2ccccc2Br)cc1 gave a zone of inhibition at 1000 µg/mL (Bacillus cereus) of 5 mm, a zone of inhibition at 1000 µg/mL (Salmonella typhimurium) of 6 mm and a zone of inhibition at 1000 µg/mL (Escherichia coli) of 6 mm. It also gave a zone of inhibition at 1000 µg/mL (Klebsiella pneumoniae) of 5 mm.
Work on Clc1ccccc1-c1nn2c(-c3ccc(-c4nnc5sc(-c6ccccc6Cl)nn45)cc3)nnc2s1 yielded a zone of inhibition at 1000 µg/mL (Bacillus cereus) of 7 mm, a zone of inhibition at 1000 µg/mL (Salmonella typhimurium) of 6 mm and a zone of inhibition at 1000 µg/mL (Escherichia coli) of 6 mm. It also gave a zone of inhibition at 1000 µg/mL (Klebsiella pneumoniae) of 6 mm.
Nc1ccc(-c2nnc(-c3ccc(-c4nnc(-c5ccc(N)cc5)o4)cc3)o2)cc1 showed a zone of inhibition at 1000 µg/mL (Bacillus cereus) of 6 mm, a zone of inhibition at 1000 µg/mL (Salmonella typhimurium) of 5 mm and a zone of inhibition at 1000 µg/mL (Escherichia coli) of 6 mm. The zone of inhibition at 1000 µg/mL (Klebsiella pneumoniae) was 5 mm.
Work on Cc1cc(NS(=O)(=O)c2ccc(N)cc2)no1 [SULFAMETHOXAZOLE] yielded a zone of inhibition at 1000 µg/mL (Bacillus cereus) of 10 mm, a zone of inhibition at 1000 µg/mL (Salmonella typhimurium) of 11 mm and a zone of inhibition at 1000 µg/mL (Escherichia coli) of 12 mm. It also gave a zone of inhibition at 1000 µg/mL (Klebsiella pneumoniae) of 10 mm.
Compound O=C(N/N=C/c1ccccc1Cl)c1ccc(C(=O)N/N=C/c2ccccc2Cl)cc1 has a zone of inhibition at 1000 µg/mL (Bacillus cereus) of 8 mm, a zone of inhibition at 1000 µg/mL (Salmonella typhimurium) of 7 mm and a zone of inhibition at 1000 µg/mL (Escherichia coli) of 5 mm. For the same compound, the zone of inhibition at 1000 µg/mL (Klebsiella pneumoniae) was 6 mm.
O=C(NN1C(=O)CSC1c1ccccc1Cl)c1ccc(C(=O)NN2C(=O)CSC2c2ccccc2Cl)cc1 (stereo not given) showed a zone of inhibition at 1000 µg/mL (Bacillus cereus) of 6 mm, a zone of inhibition at 1000 µg/mL (Salmonella typhimurium) of 6 mm and a zone of inhibition at 1000 µg/mL (Escherichia coli) of 7 mm. The zone of inhibition at 1000 µg/mL (Klebsiella pneumoniae) was 6 mm.
Work on O=C(NN1C(=O)CSC1c1ccccc1Br)c1ccc(C(=O)NN2C(=O)CSC2c2ccccc2Br)cc1 (stereo not given) yielded a zone of inhibition at 1000 µg/mL (Bacillus cereus) of 7 mm, a zone of inhibition at 1000 µg/mL (Salmonella typhimurium) of 6 mm and a zone of inhibition at 1000 µg/mL (Escherichia coli) of 7 mm. It also gave a zone of inhibition at 1000 µg/mL (Klebsiella pneumoniae) of 7 mm.
Clc1ccc(-c2nnc(-c3ccc(-c4nnc(-c5ccc(Cl)cc5)o4)cc3)o2)cc1 showed a zone of inhibition at 1000 µg/mL (Bacillus cereus) of 8 mm, a zone of inhibition at 1000 µg/mL (Salmonella typhimurium) of 6 mm and a zone of inhibition at 1000 µg/mL (Escherichia coli) of 8 mm. It also gave a zone of inhibition at 1000 µg/mL (Klebsiella pneumoniae) of 4 mm.
Nn1c(S)nnc1-c1ccc(-c2nnc(S)n2N)cc1 gave a zone of inhibition at 1000 µg/mL (Bacillus cereus) of 5 mm, a zone of inhibition at 1000 µg/mL (Salmonella typhimurium) of 6 mm and a zone of inhibition at 1000 µg/mL (Escherichia coli) of 7 mm. It also gave a zone of inhibition at 1000 µg/mL (Klebsiella pneumoniae) of 6 mm.
c1ccc(-c2nnc(-c3ccc(-c4nnc(-c5ccccc5)o4)cc3)o2)cc1 gave a zone of inhibition at 1000 µg/mL (Bacillus cereus) of 8 mm, a zone of inhibition at 1000 µg/mL (Salmonella typhimurium) of 7 mm and a zone of inhibition at 1000 µg/mL (Escherichia coli) of 8 mm. The zone of inhibition at 1000 µg/mL (Klebsiella pneumoniae) was 7 mm.
O=C(N/N=C/c1ccccc1)c1ccc(C(=O)N/N=C/c2ccccc2)cc1 was tested, and the zone of inhibition at 1000 µg/mL (Bacillus cereus) was 4 mm, the zone of inhibition at 1000 µg/mL (Salmonella typhimurium) was 4 mm and the zone of inhibition at 1000 µg/mL (Escherichia coli) was 6 mm. For the same compound, the zone of inhibition at 1000 µg/mL (Klebsiella pneumoniae) was 5 mm.
With O=C(O)c1cn(C2CC2)c2cc(N3CCNCC3)c(F)cc2c1=O [CIPROFLOXACIN] the zone of inhibition at 1000 µg/mL (Bacillus cereus) was 18 mm, the zone of inhibition at 1000 µg/mL (Salmonella typhimurium) was 23 mm and the zone of inhibition at 1000 µg/mL (Klebsiella pneumoniae) was 21 mm.
O=C(NN1C(=O)CSC1c1ccccc1)c1ccc(C(=O)NN2C(=O)CSC2c2ccccc2)cc1 (stereo not given) showed a zone of inhibition at 1000 µg/mL (Bacillus cereus) of 8 mm, a zone of inhibition at 1000 µg/mL (Salmonella typhimurium) of 7 mm and a zone of inhibition at 1000 µg/mL (Escherichia coli) of 8 mm. The zone of inhibition at 1000 µg/mL (Klebsiella pneumoniae) was 6 mm.
Work on COc1ccc(-c2nnc(-c3ccc(-c4nnc(-c5ccc(OC)cc5)o4)cc3)o2)cc1 yielded a zone of inhibition at 1000 µg/mL (Bacillus cereus) of 6 mm, a zone of inhibition at 1000 µg/mL (Salmonella typhimurium) of 4 mm and a zone of inhibition at 1000 µg/mL (Escherichia coli) of 7 mm. The zone of inhibition at 1000 µg/mL (Klebsiella pneumoniae) was 5 mm.
For O=C(N/N=C/c1ccc(O)cc1)c1ccc(C(=O)N/N=C/c2ccc(O)cc2)cc1, the zone of inhibition at 1000 µg/mL (Bacillus cereus) was 6 mm, the zone of inhibition at 1000 µg/mL (Salmonella typhimurium) was 5 mm and the zone of inhibition at 1000 µg/mL (Escherichia coli) was 5 mm. The zone of inhibition at 1000 µg/mL (Klebsiella pneumoniae) was 5 mm.
